These results are taken from ChEMBL document CHEMBL1131239, “Orally active benzamide antipsychotic agents with affinity for dopamine D2, serotonin 5-HT1A, and adrenergic alpha1 receptors” (J Med Chem, 1998).

Experiment [1] deals with Rattus norvegicus. Nature of the experiment: compound was tested for antipsychotic activity by conditioned avoidance response(CAR) assay in rats with a pretreatment period of 30 min upon intra peritoneal administration at a concentration of 13.4 mg/kg. Type of experiment: functional. In outline: (§1)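 Trained rats (N = 4) were run in 1-h sessions on two consecutive days, with the experimenter blind to drug and dose. Fed rats had food and water until placed in the test chambers. Fasted rats had no food overnight before the experiment.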

Experiment [2] deals with T1, Adrenergic receptor alpha-1 (Rattus norvegicus, UniProt P15823+P23944+P43140).
T1 sequence (P15823 whole entry): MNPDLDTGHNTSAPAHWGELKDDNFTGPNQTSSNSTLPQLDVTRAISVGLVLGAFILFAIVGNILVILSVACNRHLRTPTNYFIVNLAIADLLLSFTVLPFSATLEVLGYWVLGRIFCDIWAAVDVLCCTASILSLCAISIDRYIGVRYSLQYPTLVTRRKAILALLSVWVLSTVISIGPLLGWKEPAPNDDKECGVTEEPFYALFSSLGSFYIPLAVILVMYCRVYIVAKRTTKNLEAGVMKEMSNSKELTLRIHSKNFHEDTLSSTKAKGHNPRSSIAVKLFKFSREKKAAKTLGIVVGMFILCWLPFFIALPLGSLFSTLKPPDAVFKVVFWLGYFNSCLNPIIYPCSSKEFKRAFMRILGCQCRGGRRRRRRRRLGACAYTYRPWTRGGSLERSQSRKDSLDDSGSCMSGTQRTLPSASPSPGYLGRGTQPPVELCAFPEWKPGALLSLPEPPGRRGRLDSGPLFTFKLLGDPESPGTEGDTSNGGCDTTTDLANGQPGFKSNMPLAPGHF
T1 sequence (P23944 whole entry): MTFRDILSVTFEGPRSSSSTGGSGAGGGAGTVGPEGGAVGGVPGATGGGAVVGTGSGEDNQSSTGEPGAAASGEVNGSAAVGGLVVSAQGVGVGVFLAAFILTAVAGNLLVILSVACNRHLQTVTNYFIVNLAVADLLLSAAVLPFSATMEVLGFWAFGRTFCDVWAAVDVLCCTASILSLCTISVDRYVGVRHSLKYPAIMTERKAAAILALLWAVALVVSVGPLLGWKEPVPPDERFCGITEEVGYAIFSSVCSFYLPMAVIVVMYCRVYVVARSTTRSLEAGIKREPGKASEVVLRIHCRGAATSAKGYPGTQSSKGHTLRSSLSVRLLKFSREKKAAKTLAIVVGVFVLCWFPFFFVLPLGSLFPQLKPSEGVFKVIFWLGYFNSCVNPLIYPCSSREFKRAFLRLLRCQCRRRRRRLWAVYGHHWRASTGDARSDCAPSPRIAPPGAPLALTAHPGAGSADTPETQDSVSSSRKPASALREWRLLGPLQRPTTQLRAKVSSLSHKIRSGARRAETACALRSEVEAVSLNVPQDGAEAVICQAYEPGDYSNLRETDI
T1 sequence (P43140 whole entry): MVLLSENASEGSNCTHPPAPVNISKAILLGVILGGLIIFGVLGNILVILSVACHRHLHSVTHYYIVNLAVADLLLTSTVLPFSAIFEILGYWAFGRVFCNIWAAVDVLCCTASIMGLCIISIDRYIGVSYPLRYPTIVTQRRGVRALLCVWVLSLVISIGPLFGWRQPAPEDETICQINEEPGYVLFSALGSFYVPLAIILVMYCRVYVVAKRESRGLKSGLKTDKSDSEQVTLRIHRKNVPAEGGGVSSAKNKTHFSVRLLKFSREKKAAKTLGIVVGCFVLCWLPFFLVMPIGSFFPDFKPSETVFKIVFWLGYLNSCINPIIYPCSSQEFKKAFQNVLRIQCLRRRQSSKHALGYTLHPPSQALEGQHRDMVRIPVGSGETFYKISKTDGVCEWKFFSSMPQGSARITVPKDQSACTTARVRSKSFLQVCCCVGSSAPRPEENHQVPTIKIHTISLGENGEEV
Nature of the experiment: Binding affinity against Alpha-1 adrenergic receptor from rat cerebral cortex. Format: tissue-based.

The test system of experiment [3] is Rattus norvegicus. The experiment is described as follows: Percent catalepsy in male Spargue-Dawley rat at pretreatment time 240 mins and when administered ip at dose 50 mg/kg (4/5L denotes that four rats out of five died during the course of experiment). Format: functional. The note with it: route intraperitoneal. In outline: (§2)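 Catalepsy scored in groups of five rats per drug treatment, with the experimenter blind to drug and dose, in a quiet room. Each session included two control groups: saline (or vehicle) as negative control and haloperidol 2 mg/kg as positive control. Deaths during the experiment were recorded as lethality (e.g., 3/5L) in place of percent catalepsy.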

In experiment [4] the target is T2, 5-hydroxytryptamine receptor 1A (Rattus norvegicus, UniProt P19327).
T2 sequence (P19327 whole entry): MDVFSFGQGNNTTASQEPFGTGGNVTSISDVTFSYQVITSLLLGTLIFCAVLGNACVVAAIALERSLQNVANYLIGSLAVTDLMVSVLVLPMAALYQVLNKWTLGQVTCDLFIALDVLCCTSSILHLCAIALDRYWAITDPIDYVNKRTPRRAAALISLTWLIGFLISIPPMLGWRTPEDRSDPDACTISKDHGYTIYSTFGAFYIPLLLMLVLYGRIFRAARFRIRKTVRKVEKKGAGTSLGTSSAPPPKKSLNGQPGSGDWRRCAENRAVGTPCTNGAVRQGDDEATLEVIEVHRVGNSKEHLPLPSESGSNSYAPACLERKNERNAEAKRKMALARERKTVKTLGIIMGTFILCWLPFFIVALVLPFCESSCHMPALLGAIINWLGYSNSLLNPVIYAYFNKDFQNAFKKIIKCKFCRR
The experiment is described as follows: Compound was evaluated for its binding affinity against 5-hydroxytryptamine 1A receptor from rat cerebral cortex. Format: tissue-based.

The subject of experiment [5] is Rattus norvegicus. The experiment is described as follows: compound was tested for antipsychotic activity by conditioned avoidance response(CAR) assay in rats with a pretreatment period of 30 min upon intra peritoneal administration at a concentration of 1 mg/kg. Type of experiment: functional. In outline:
as §1

The subject of experiment [6] is Rattus norvegicus. The experiment is described as follows: compound was tested for antipsychotic activity by conditioned avoidance response(CAR) assay in rats with a pretreatment period of 30 min upon intra peritoneal administration at a concentration of 7.5 mg/kg. Format: functional. In outline:
as §1

The test system of experiment [7] is Rattus norvegicus. The experiment is described as follows: Percent catalepsy in male Spargue-Dawley rat at pretreatment time 60 mins and when administered ip at dose 50 mg/kg (3/5L denotes that three rats out of five died during the course of experiment). The following applies: route intraperitoneal. Format: functional. In outline:
as §2

For experiment [8], the system named is Rattus norvegicus. The experiment is described as follows: compound was tested for antipsychotic activity by conditioned avoidance response(CAR) assay in rats with a pretreatment period of 30 min upon intra peritoneal administration at a concentration of 15 mg/kg. Format: functional. In outline:
as §1

Experiment [9] relates to Rattus norvegicus. The experiment is described as follows: compound was tested for antipsychotic activity by conditioned avoidance response(CAR) assay in rats with a pretreatment period of 30 min upon intra peritoneal administration at a concentration of 15 mg/kg. Format: functional.
Experiment [10] relates to Rattus norvegicus. The experiment is described as follows: compound was tested for antipsychotic activity by conditioned avoidance response(CAR) assay in rats with a pretreatment period of 60 min upon peroral administration at a concentration of 10 mg/kg. Format: functional. The note with it: route oral. In outline: as §1
The subject of experiment [11] is Rattus norvegicus. The experiment is described as follows: compound was tested for antipsychotic activity by conditioned avoidance response(CAR) assay in rats with a pretreatment period of 240 min upon intra peritoneal administration at a concentration of 2.5 mg/kg. Type of experiment: functional. In outline:
as §1

For experiment [12], the system named is Rattus norvegicus. Nature of the experiment: compound was tested for antipsychotic activity by conditioned avoidance response(CAR) assay in rats with a pretreatment period of 30 min upon intra peritoneal administration at a concentration of 2.5 mg/kg. Type of experiment: functional. In outline: as §1
Experiment [13] has as its system Rattus norvegicus. The experiment is described as follows: compound was tested for antipsychotic activity by conditioned avoidance response(CAR) assay in rats with a pretreatment period of 240 min upon peroral administration at a concentration of 20 mg/kg. The following applies: route oral. Type of experiment: functional. In outline:
as §1

Experiment [14] relates to Rattus norvegicus. The experiment is described as follows: compound was tested for antipsychotic activity by conditioned avoidance response(CAR) assay in rats with a pretreatment period of 60 min upon peroral administration at a concentration of 20 mg/kg. Type of experiment: functional. The note with it: route oral.
For experiment [15], the system named is Rattus norvegicus. The experiment is described as follows: Percent catalepsy in male Spargue-Dawley rat at pretreatment time 60 mins and when administered ip at dose 50 mg/kg. Format: functional. The note with it: route intraperitoneal. In outline: (§3)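 Catalepsy in rats, groups of five per drug treatment, scored blind to drug and dose. Each session included a saline or vehicle negative control and a haloperidol 2 mg/kg positive control. Deaths during the experiment were recorded in the catalepsy column as number dead out of five.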

The test system of experiment [16] is Rattus norvegicus. The experiment is described as follows: compound was tested for antipsychotic activity by conditioned avoidance response(CAR) assay in rats with a pretreatment period of 30 min upon intra peritoneal administration at a concentration of 5 mg/kg. Type of experiment: functional. In outline:
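Rat conditioned avoidance test modified from Martin et al. Trained rats (N = 4) were run in 1-h sessions on two consecutive days. Fed animals had food and water until placed in the test chambers. Dosing was ip with 30 min pretreatment, and activity was expressed as percent inhibition at the stated dose.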

Experiment [17] relates to Rattus norvegicus. Nature of the experiment: Percent catalepsy in male Spargue-Dawley rat at pretreatment time 240 mins and when administered ip at dose 50 mg/kg. The following applies: route intraperitoneal. Type of experiment: functional. In outline:
as §3

For experiment [18], the system named is Rattus norvegicus. The experiment is described as follows: Percent catalepsy in male Spargue-Dawley rat at pretreatment time 60 mins and when administered ip at dose 50 mg/kg (1/5L denotes that one rat out of five died during the course of experiment). Type of experiment: functional. The following applies: route intraperitoneal. In outline:
as §2

Experiment [19] deals with Rattus norvegicus. The experiment is described as follows: compound was tested for antipsychotic activity by conditioned avoidance response(CAR) assay in rats with a pretreatment period of 30 min upon intra peritoneal administration. Type of experiment: functional. In outline:
as §1

Experiment [20] relates to Rattus norvegicus. The experiment is described as follows: compound was tested for antipsychotic activity by conditioned avoidance response(CAR) assay in rats with a pretreatment period of 240 min upon peroral administration. Type of experiment: functional. The note with it: po. In outline: as §1
Experiment [21] concerns Rattus norvegicus. Nature of the experiment: compound was tested for antipsychotic activity by conditioned avoidance response(CAR) assay in rats with a pretreatment period of 60 min upon peroral administration. Type of experiment: functional. The following applies: po. In outline: as §1
For experiment [22], the system named is Rattus norvegicus. The experiment is described as follows: compound was tested for antipsychotic activity by conditioned avoidance response(CAR) assay in rats and pretreatment period of 60 min upon peroral administration. Type of experiment: functional. The following applies: po. In outline:
as §1

As a reminder, the inhibition in vivo is the relative decrease from the control value, in per cent. Broadly, the Ki is a measure of affinity in units of concentration, obtained from inhibition or displacement. A low value points to a stronger hold on the target. The ED50 is the midpoint of the dose-response relation.

`CC(C)Oc1ccccc1N1CCN(Cc2cccc(C(=O)N3CCCC3)c2)CC1`: in [1], the inhibition in vivo at 13.4 mg/kg is -79.4%. Besides, the Ki in experiment [2] is 1.9 nM; in experiment [4], 3.6 nM. Further, the Catalepsy in [3] and in [7] was 0% each time. The inhibition in vivo at 1 mg/kg in experiment [5] was -44.8%. Further, in experiment [6], the inhibition in vivo at 7.5 mg/kg is -98.3%.

With `O=C(c1cccc(CN2CCNCC2)c1)N1CCCCC1`, in [2], the Ki is recorded as greater than 1000 nM. For the same compound, the inhibition in vivo at 15 mg/kg in experiment [8] was -30.2%.

As to `CC(C)Oc1ccccc1N1CCN(Cc2cccc(C(=O)N3CCc4ccccc43)c2)CC1`, in experiment [9], the inhibition in vivo at 15 mg/kg is -95.8%. Besides, the Ki was 1.7 nM in [2] and 3.4 nM in [4]. In [10], the inhibition in vivo at 10 mg/kg is -1.4%. The inhibition in vivo at 1 mg/kg in experiment [5] is -1.6%.

`CCN(CC)C(=O)c1cccc(CN2CCN(c3ccccc3OC(C)C)CC2)c1`: the results for the inhibition in vivo at 2.5 mg/kg in experiment [11] and in experiment [12] were -44.4% and -60%, respectively. In experiment [9], the inhibition in vivo at 15 mg/kg was -94.5%. For the same compound, the values for the inhibition in vivo at 20 mg/kg in [13] and in experiment [14] were -44.6% and -93.4%, respectively. The figures for the Ki in [2] and in [4] were 4.4 nM and 2.1 nM, respectively. Besides, the Catalepsy was 76.9% in [15] and 36.8% in experiment [17]. Moreover, in experiment [5], the inhibition in vivo at 1 mg/kg is -65.1%. Besides, in experiment [16], the inhibition in vivo at 5 mg/kg was -96.2%.

Take `CC(C)Oc1ccccc1C1CCN(Cc2cccc(C(=O)N3CCCCC3)c2)CC1`: in [18], the Catalepsy turned out to be 26.3%. The same compound displayed a Ki in [2] of 2.2 nM. Besides, the ED50 worked out at 0.75 mg/kg in experiment [19], 7.93 mg/kg in experiment [20] and 7.69 mg/kg in experiment [21].

For `CC(C)Oc1ccccc1N1CCN(Cc2ccc(CN3CCCCC3=O)n2C)CC1` [RWJ-25730], the ED50 in [22] came out at 34.7 mg/kg.
